According to ChEMBL document CHEMBL3085696, “Aurora isoform selectivity: design and synthesis of imidazo[4,5-b]pyridine derivatives as highly selective inhibitors of Aurora-A kinase in cells” (J Med Chem, 2013):

How the values were obtained:
[1] = target: T1, Receptor-type tyrosine-protein kinase FLT3 (Homo sapiens, UniProt P36888); assay: Inhibition of FLT3 (unknown origin) at 1 uM
T1 sequence (P36888 whole entry): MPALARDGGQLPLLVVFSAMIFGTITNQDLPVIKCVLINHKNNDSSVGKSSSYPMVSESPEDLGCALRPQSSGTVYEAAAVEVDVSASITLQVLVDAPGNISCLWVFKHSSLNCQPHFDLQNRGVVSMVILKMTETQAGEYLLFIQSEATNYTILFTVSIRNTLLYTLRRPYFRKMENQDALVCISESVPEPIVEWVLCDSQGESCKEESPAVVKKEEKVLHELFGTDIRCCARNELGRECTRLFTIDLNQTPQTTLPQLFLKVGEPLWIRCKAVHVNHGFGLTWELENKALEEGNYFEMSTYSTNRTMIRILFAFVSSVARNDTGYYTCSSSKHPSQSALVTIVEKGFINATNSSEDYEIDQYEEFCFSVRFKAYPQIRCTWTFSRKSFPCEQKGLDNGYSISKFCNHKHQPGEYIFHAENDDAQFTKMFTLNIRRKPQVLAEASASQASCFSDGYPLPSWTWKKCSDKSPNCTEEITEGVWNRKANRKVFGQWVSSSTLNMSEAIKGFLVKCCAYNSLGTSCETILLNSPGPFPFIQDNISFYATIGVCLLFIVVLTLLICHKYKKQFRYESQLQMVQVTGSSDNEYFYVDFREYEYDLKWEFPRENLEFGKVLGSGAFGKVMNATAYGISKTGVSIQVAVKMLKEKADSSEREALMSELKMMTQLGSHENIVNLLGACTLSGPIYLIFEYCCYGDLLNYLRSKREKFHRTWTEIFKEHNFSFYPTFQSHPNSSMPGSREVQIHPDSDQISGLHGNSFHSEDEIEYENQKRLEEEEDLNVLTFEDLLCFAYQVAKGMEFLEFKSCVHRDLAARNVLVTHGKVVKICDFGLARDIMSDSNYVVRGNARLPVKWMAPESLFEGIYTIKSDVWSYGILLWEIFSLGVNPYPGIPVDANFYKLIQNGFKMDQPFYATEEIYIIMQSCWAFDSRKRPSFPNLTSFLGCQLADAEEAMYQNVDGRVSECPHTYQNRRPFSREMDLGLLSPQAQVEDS
Procedure, shortened: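 Single-concentration (1 μM) profiling within a 110-kinase selectivity panel; activity expressed as percent inhibition of each kinase.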

[2] = Metabolic stability in CD1 mouse liver microsomes at 10 uM after 30 mins; type: ADME, Microsome
Procedure, shortened: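 Compound at 10 μM incubated with male CD1 mouse liver microsomes (1 mg/mL protein) plus NADPH 1 mM, UDPGA 2.5 mM and MgCl2 3 mM in 10 mM PBS at 37 °C, for 0 and 30 min. Controls omit cofactors. Percent remaining measured by LC/MS.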

Mus musculus [3] = assay: Volume of distribution in Balb/C mouse at 5 mg/kg, iv and po; type: ADME, organism-based; set-up: dose 5 mg/kg, route oral; conditions: in vivo
Procedure, shortened: (§1)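 Female Balb/C mice given 5 mg/kg po or iv in 10% DMSO/5% Tween 20 in saline. Terminal cardiac-puncture plasma taken at 5, 15, 30 min and 1, 2, 4, 6, 24 h. Methanol precipitation with olomoucine internal standard. Analysis by LC/MS (ESI+ MRM).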

Mus musculus [4] = assay: Oral bioavailability in Balb/C mouse at 5 mg/kg; type: ADME, organism-based; conditions: in vivo; procedure, shortened: as §1
[5] = target: Vascular endothelial growth factor receptor 1 (Homo sapiens) (UniProt P17948); assay: Inhibition of VEGFR1 (unknown origin) at 1 uM
Procedure, shortened: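 110-kinase panel profiling, compounds tested at 1 μM, read as percent inhibition.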

Aurora kinase A [6] = target: T2, Aurora kinase A (Homo sapiens, UniProt O14965); assay: Inhibition of autophosphorylation of N-terminal Myc tagged aurora-A at T288 in human HeLa cells after 2 hrs; type: cell-based
T2 sequence (O14965 whole entry): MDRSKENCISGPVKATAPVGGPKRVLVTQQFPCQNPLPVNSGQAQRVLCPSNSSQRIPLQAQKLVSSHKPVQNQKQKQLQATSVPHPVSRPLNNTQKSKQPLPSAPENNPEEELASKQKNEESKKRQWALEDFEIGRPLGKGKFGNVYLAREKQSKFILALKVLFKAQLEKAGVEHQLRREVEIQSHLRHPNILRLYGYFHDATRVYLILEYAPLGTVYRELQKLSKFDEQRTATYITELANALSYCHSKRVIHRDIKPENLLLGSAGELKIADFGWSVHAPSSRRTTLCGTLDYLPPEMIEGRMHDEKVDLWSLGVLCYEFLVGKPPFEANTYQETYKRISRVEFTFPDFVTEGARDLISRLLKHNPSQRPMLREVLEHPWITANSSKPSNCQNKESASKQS
Procedure, shortened: (§2)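 Cells transfected with Myc-tagged Aurora-A (wild type or T217E, L215R, R220K mutants) and treated with inhibitor concentrations for 2 h. Lysed in LDS buffer; SDS-type PAGE and western blot. Blots probed for P-T288 (Aurora-A autophosphorylation) and phospho-histone H3 S10 (Aurora-B substrate). Blots quantified; IC50 derived; ratio taken as H3 IC50 over T288 IC50.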

Aurora kinase A [7] = target: T2, Aurora kinase A; assay: Inhibition of autophosphorylation of N-terminal Myc tagged wild type aurora-A at T288 in human HCT116 cells after 2 hrs; type: cell-based, HCT-116
Procedure, shortened: (§3)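 Cells transfected with N-terminal Myc-tagged Aurora-A (wild type or T217E, L215R or R220K mutant, made by Quikchange mutagenesis), then exposed to a range of inhibitor concentrations for 2 h. Lysed in LDS sample buffer, sonicated, boiled, run on LDS-PAGE and blotted to nitrocellulose. Probed with anti-P-T288 (Aurora-A autophosphorylation) and anti-P-histone H3 S10 (Aurora-B substrate) antibodies. Blots quantified and IC50 fitted.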

Aurora kinase B [8] = target: T3, Aurora kinase B (Homo sapiens, UniProt Q96GD4); assay: Inhibition of N-terminal Myc tagged aurora-B-mediated histone H3 phosphorylation at S10 in human HeLa cells after 2 hrs; type: cell-based; procedure, shortened: as §2
[9] = target: T4, Aurora kinase A (Homo sapiens) (UniProt O14965); conditions: 1 uM
T4 sequence (whole entry): T2 sequence (O14965 whole entry)

Aurora kinase A [10] = target: Aurora kinase A (Homo sapiens, UniProt O14965, L215R); assay: Inhibition of autophosphorylation of aurora-A L215R mutant at T288 in human HCT116 cells after 2 hrs; type: cell-based, HCT-116; procedure, shortened: as §3
Aurora kinase A [11] = target: Aurora kinase A (Homo sapiens, UniProt O14965, T217E); assay: Inhibition of autophosphorylation of aurora-A T217E mutant at T288 in human HCT116 cells after 2 hrs; type: cell-based, HCT-116; procedure, shortened: as §3
Aurora kinase B [12] = target: T3, Aurora kinase B; assay: Inhibition of full-length aurora-B (unknown origin) using 5FAMLRRASLG-CONH2 as substrate after 60 mins
Procedure, shortened: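 Full-length Aurora-B/INCENP complex (1 nM) incubated with 1.5 μM 5FAM-LRRASLG-CONH2 peptide and 15 μM ATP in Tris pH 7.4 buffer with NaCl, MgCl2, DTT, Tween 20. Runs 60 min at room temperature, then EDTA stop. Microfluidic mobility-shift readout of percent conversion. Duplicate 8-point curves, 0.25 pM–200 μM final. IC50 by four-parameter logistic fit.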

Aurora kinase A [13] = target: T2, Aurora kinase A; assay: Inhibition of autophosphorylation of N-terminal Myc tagged aurora-A at T288 in human HCT116 cells after 2 hrs; type: cell-based, HCT-116; procedure, shortened: as §2

T3 sequence (Q96GD4 whole entry): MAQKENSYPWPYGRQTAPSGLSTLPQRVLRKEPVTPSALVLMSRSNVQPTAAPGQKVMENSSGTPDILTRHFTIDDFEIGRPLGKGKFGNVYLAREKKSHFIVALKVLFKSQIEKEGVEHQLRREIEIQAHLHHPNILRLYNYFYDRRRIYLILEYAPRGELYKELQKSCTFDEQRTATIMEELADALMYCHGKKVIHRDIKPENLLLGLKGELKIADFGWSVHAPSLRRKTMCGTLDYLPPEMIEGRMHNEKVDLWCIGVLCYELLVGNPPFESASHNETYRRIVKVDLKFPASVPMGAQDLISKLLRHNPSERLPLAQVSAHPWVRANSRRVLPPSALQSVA
Sequence of Aurora kinase A (Homo sapiens, UniProt O14965, T217E) (O14965 whole entry I57V/T217E): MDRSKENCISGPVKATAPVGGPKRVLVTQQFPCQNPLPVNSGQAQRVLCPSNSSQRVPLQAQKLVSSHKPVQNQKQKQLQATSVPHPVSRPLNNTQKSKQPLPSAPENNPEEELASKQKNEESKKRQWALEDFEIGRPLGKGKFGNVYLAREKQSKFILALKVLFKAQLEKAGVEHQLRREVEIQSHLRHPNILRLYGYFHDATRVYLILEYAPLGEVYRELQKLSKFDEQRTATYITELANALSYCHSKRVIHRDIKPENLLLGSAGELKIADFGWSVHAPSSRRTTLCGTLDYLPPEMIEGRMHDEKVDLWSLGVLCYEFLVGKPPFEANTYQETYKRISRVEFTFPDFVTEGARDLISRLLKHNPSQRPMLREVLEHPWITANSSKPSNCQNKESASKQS
Sequence of Vascular endothelial growth factor receptor 1 (Homo sapiens) (P17948 whole entry): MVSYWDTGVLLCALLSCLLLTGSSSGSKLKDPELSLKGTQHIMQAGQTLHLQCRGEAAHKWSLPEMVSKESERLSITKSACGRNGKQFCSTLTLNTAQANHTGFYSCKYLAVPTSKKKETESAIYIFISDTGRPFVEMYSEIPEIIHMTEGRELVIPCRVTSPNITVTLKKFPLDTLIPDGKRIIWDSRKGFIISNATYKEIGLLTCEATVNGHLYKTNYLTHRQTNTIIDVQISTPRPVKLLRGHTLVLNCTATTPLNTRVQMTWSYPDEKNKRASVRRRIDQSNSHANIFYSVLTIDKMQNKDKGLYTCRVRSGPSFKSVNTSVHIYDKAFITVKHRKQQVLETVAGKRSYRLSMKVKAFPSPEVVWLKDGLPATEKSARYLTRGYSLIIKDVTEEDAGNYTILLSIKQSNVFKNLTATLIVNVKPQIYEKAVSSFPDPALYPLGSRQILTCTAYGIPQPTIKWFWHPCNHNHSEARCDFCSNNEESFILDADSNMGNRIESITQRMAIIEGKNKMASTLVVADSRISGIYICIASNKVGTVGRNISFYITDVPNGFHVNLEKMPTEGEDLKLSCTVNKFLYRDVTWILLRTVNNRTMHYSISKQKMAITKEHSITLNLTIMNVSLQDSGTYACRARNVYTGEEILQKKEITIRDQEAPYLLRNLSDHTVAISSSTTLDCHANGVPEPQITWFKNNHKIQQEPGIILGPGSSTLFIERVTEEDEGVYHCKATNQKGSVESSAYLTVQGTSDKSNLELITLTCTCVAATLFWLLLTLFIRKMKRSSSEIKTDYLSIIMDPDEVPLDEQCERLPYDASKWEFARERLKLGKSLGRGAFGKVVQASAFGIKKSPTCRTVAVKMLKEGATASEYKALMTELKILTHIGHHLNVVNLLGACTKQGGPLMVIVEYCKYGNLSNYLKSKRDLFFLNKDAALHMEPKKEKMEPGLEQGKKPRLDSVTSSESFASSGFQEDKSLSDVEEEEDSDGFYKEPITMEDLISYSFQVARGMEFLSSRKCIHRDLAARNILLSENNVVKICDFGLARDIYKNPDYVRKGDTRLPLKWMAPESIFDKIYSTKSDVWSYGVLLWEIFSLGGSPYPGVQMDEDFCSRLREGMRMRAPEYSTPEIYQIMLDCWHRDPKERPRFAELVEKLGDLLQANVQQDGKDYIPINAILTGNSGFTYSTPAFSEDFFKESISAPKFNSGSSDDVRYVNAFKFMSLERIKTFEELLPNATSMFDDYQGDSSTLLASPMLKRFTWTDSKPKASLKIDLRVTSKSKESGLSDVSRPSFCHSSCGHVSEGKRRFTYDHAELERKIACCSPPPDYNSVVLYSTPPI
Sequence of Aurora kinase A (Homo sapiens, UniProt O14965, L215R) (O14965 whole entry I57V/L215R): as the sequence (O14965 whole entry I57V/T217E) above, with L215R, E217T counted along it

Cc1nn(C)cc1-c1nc2c(Oc3ccc(C(=O)Nc4ccccc4)cc3)c(Cl)cnc2[nH]1
IC50 [1]: 162 nM | metabolized at 0.5 h, 10 µM [2]: 22% | Vd (Mus musculus [3]): 1.8 L/kg | F (Mus musculus [4]): 100% | inhibition [5]: > 80% | IC50 (Aurora kinase A [6]): 160 nM | IC50 (Aurora kinase A [7]): 29 nM | IC50 (Aurora kinase B [8]): 76800 nM | inhibition [9]: > 80% | IC50 (Aurora kinase A [10]): 27 nM | IC50 (Aurora kinase A [11]): 960 nM | IC50 (Aurora kinase B [12]): 12700 nM | IC50 (Aurora kinase A [13]): 65 nM
